# ChEMBL document CHEMBL4028872, “Structure-Activity Relationship, Pharmacological Characterization, and Molecular Modeling of Noncompetitive Inhibitors of the Betaine/γ-Aminobutyric Acid Transporter 1 (BGT1)” (J Med Chem, 2017)
# Key:
# GABA transporter 2 [1] = target: T1, GABA transporter 2 (Mus musculus, UniProt P31651); test: Inhibition of mouse BGT1 expressed in hamster BHK cells assessed as reduction in [3H]GABA uptake after 3 mins by scintillation counting method; format: cell-based; conditions: read-out: Ki(app)
# T1 sequence (P31651 whole entry): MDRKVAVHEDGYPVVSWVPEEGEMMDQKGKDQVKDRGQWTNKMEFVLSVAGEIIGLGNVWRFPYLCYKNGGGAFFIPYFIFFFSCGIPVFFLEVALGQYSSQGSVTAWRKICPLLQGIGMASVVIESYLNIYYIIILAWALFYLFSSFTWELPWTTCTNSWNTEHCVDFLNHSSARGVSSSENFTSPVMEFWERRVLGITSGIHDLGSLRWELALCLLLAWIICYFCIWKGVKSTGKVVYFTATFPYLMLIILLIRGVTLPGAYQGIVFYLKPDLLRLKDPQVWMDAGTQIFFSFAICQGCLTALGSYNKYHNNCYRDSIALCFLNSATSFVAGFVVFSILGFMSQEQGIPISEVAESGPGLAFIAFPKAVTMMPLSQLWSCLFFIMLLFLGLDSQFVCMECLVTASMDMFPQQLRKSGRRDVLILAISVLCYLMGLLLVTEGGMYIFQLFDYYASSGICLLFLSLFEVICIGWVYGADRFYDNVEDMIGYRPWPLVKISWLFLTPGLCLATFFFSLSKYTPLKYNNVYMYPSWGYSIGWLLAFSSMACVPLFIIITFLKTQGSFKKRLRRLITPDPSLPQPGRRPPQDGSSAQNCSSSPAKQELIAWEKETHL
# GABA transporter 3 [2] = target: T2, GABA transporter 3 (Mus musculus, UniProt P31649); test: Inhibition of mouse GAT2 expressed in hamster BHK cells assessed as reduction in [3H]GABA uptake after 3 mins by scintillation counting method; format: cell-based; conditions: read-out: Ki(app)
# T2 sequence (P31649 whole entry): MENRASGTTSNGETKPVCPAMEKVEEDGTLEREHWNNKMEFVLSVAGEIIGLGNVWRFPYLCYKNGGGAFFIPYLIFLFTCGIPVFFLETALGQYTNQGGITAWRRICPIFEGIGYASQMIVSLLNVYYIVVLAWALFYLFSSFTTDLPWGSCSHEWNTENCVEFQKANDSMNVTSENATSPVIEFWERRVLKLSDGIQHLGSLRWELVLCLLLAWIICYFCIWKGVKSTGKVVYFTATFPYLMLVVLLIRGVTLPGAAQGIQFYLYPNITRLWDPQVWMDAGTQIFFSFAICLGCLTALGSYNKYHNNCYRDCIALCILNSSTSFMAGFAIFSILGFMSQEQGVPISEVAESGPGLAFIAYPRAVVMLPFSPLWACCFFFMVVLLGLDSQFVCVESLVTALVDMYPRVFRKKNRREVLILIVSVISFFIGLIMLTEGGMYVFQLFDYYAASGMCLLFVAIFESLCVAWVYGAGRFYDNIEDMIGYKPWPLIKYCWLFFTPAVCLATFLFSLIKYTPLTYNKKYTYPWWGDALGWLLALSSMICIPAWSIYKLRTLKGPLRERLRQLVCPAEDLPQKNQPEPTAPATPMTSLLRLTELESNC
# [3] = target: T3, Sodium- and chloride-dependent GABA transporter 1 (Mus musculus, UniProt P31648); test: Inhibition of mouse GAT1 expressed in hamster BHK cells assessed as reduction in [3H]GABA uptake after 3 mins by scintillation counting method; format: cell-based; conditions: read-out: Ki(app)
# [4] = target: Sodium- and chloride-dependent GABA transporter 3 (Homo sapiens, UniProt P48066, L314Q); test: Inhibition of human GAT3 L314Q mutant expresses in tsA201 cells assessed as reduction in [3H]GABA uptake after 3 mins by scintillation counting method; format: cell-based
# Sodium- and chloride-dependent GABA transporter 3 (Homo sapiens, UniProt P48066, L314Q), sequence (P48066 whole entry L314Q): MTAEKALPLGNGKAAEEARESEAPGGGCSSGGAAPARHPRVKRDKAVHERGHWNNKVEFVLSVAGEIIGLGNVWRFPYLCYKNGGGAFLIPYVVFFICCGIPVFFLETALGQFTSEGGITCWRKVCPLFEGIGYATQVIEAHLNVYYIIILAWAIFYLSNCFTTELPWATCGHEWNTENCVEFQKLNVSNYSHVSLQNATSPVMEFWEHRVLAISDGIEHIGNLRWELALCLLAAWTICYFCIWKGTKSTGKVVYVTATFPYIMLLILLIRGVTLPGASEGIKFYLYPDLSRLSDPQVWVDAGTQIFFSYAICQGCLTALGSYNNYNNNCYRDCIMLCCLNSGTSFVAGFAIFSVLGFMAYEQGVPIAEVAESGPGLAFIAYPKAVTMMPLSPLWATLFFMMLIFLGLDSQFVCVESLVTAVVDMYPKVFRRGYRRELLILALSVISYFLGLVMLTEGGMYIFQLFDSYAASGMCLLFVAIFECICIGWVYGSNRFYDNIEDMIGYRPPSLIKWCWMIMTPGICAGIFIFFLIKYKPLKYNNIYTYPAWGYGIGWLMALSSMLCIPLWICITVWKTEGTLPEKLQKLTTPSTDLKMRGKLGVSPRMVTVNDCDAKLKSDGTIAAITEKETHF
# Procedure, shortened: (§1)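 Site-directed mutant transporters transiently transfected (PolyFect) into tsA201 cells, plated and used about 24 h later. Cells were washed with HBSS containing 20 mM HEPES, 1 mM CaCl2 and 1 mM MgCl2, pH 7.4. Uptake of 30 nM [3H]GABA was run with varied inhibitor concentrations for 3 min at 37 °C, then three ice-cold washes and scintillation counting. IC50 was taken from variable-slope sigmoidal fits. Triplicates, at least three independent experiments.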
# [5] = target: Sodium- and chloride-dependent GABA transporter 3 (Homo sapiens, UniProt P48066, S468Y); test: Inhibition of human GAT3 S468Y mutant expresses in tsA201 cells assessed as reduction in [3H]GABA uptake after 3 mins by scintillation counting method; format: cell-based; procedure, shortened: as §1
# Sodium- and chloride-dependent GABA transporter 3 (Homo sapiens, UniProt P48066, S468Y), sequence (P48066 whole entry S468Y): as the sequence (P48066 whole entry L314Q) above, with Q314L, S468Y counted along it
# GABA transporter 3 [6] = target: T2, GABA transporter 3; test: Inhibition of mouse GAT2 expressed in HEK293 cells assessed as reduction in [3H]GABA uptake after 3 mins by scintillation counting method; format: cell-based
# Procedure, shortened: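 HEK293 cells stably expressing mouse GAT2 were kept under blasticidin-S (5 µg/mL) selection. Ice-cold washes preceded scintillation counting. IC50 came from a variable-slope sigmoidal fit.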
# [7] = Solubility of compound in pH 7.4 phosphate buffer after 24 hrs by HPLC-UV method; format: physicochemical
# [8] = target: T3, Sodium- and chloride-dependent GABA transporter 1; test: Inhibition of mouse GAT1 expressed in HEK293 cells assessed as reduction in [3H]GABA uptake after 3 mins by scintillation counting method; format: cell-based
# Procedure, shortened: (§2)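 HEK293 lines stably expressing a single mouse GAT subtype, kept under blasticidin-S (5 µg/mL) selection. Cells were assayed about 24 h after plating with 30 nM [3H]GABA plus varying compound concentrations for 3 min at 37 °C in HBSS buffered with 20 mM HEPES (1 mM CaCl2, 1 mM MgCl2, pH 7.4). Cells were washed ice-cold and radioactivity counted. IC50 came from sigmoidal variable-slope fits.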
# GABA transporter 2 [9] = target: T1, GABA transporter 2; test: Inhibition of mouse BGT1 expressed in HEK293 cells assessed as reduction in [3H]GABA uptake after 3 mins by scintillation counting method; format: cell-based; procedure, shortened: as §2
IC50 [4] [µM],IC50 [5] [µM],Compound,Ki (GABA transporter 2 [1]) [µM],Ki (GABA transporter 3 [2]) [µM],Ki [3] [µM],IC50 (GABA transporter 3 [6]) [µM],solubility at 24 h [7] [µg/mL],IC50 [8] [µM],IC50 (GABA transporter 2 [9]) [µM],IC50 (GABA transporter 2 [9]; read-out: IC50) [µM]
,,COc1ccccc1C1(O)CCN(CCCn2c3ccccc3c3ccccc32)CC1,1.4,41,19,,,,,
4,1,NCCCC(=O)O [GAMMA-AMINOBUTYRIC ACID],,,,,,,,
,,CCOc1cccc(CN2CCC(NC(=O)c3ccc(Cl)nc3Cl)CC2)c1,,,,> 300,130,> 300,111,111
,,O=C(NC1CCN(Cc2ccccc2)CC1)c1c(Cl)cc(Cl)cc1Cl,,,,1700,40,> 1000,,11
,,COc1cccc(CN2CCC(NC(=O)c3ccc(Cl)nc3Cl)CC2)c1,,,,> 300,240,> 300,,115
,,O=C(NC1CCN(Cc2cccc(C(F)(F)F)c2)CC1)c1ccc(Cl)cc1Cl,,,,> 1000,3,> 1000,,51
